Assay outcomes from PubChem BioAssay.
KCNK3 block – human KCNK3 channel inhibition, primary screen; O14649; 340,000 compounds, 0.84% hits; CHO-KCNK3 thallium flux, FluxOR fluorescence; stronger effect = lower value; B-score at 10 µM;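 active means B-score under library mean minus 4 SD, starting fluorescence ratio at most library mean plus 5 SD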;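 further: more negative B-score means stronger inhibition of thallium flux through KCNK3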
KCNQ1 act – human KCNQ1 channel potentiation or activation | 310,000 compounds, 0.35% hits | CHO-K1 KCNQ1, thallium flux FluxOR fluorescence; stronger effect = higher value | B-score at 10 µM | P51787;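 active means fluorescence ratio B-score, a plate-corrected score, at least three library SD, with initial intensity B-score within 5 SD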
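Material: CHO-K1 cells stably expressing KCNQ1. Medium: assay buffer for compound exposure, DMSO matched across wells. Reagent: K+/Tl+ depolarizing stimulus. Compound dosing: single-concentration screen. Times: 37 °C overnight plating, 90-min dark dye load, 20-min compound pretreatment. Technique: FluxOR Tl+ flux fluorescence.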
hERG protect – compounds protecting human hERG from proarrhythmic drug block | 310,000 compounds, 0.51% hits | CHO-hERG, FluxOR thallium flux, dofetilide IC70 present | AID 1511 | Q12809 | activation (rescue from dofetilide block), less the hit threshold, % at 10 µM;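 active means activation above the mean of controls blocked by dofetilide plus 5 SD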;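 further: thallium influx through hERG after potassium depolarization seen as dye fluorescence rise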
PHOSPHO1 inh – inhibitors of human PHOSPHO1 phosphatase | inhibition, % at 13.3 µM | AID 1565 | Q8TCT1 | 290,000 compounds, 1.1% hits | recombinant PHOSPHO1, absorbance phosphatase assay; in the data active means inhibition above about 60%
Target sequence (Q8TCT1 whole entry, looked up): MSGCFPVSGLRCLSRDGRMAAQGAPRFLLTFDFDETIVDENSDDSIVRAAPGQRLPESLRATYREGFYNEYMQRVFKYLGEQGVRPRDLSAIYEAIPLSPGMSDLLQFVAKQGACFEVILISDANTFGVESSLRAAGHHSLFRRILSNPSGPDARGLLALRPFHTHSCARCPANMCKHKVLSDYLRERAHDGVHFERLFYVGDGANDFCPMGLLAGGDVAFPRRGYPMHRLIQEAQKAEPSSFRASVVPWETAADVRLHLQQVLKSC
KCNQ1 inh – inhibitors of human KCNQ1 potassium channel. P51787. CHO-K1 KCNQ1, FluxOR thallium flux fluorescence; stronger effect = higher value. B-score at 10 µM. 310,000 compounds, 1.3% hits;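 active means compounds whose thallium flux B-score, printed positive for inhibition, exceeds three library SD while starting fluorescence stays within three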;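 further: channel opened by potassium depolarization with thallium stimulus after 20 min compound exposure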
KCNK9 inh – blocks the human KCNK9 two-pore domain potassium channel | HEK293 KCNK9, FluxOR thallium flux fluorescence; stronger effect = lower value | B-score at 10 µM | 310,000 compounds, 1.2% hits;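 active means ratio B-score over 3 SD below the library mean, with starting fluorescence within 5 SD of its mean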;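 further: negative B-score means less thallium flux so channel inhibition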
Target sequence (Q9NPC2 whole entry, looked up, the tested form may be a part): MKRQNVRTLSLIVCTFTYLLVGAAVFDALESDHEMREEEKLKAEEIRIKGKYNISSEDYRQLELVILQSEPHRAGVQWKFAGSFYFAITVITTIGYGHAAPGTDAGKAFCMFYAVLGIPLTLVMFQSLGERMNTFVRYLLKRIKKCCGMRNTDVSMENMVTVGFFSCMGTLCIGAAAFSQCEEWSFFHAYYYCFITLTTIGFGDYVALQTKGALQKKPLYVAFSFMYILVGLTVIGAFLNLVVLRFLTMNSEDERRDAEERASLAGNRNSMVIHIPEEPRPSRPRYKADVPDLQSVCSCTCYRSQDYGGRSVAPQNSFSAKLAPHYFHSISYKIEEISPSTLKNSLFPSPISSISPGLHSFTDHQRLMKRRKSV
KCNK9 inh conf – human KCNK9 inhibitor confirmation. shares compounds with KCNK9 inh. inhibition, % at 10 µM. 4,900 compounds, 43% hits. HEK293 KCNK9 cells, FluxOR thallium flux fluorescence;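 active means thallium signal inhibited by more than 5 SD of the compound-free buffer control wells, on both duplicate plates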
Kir2-1 spec – mouse Kir2.1 off-target activity of KCNK9 modulators; Kir2.1 cells, FluxOR thallium flux fluorescence; 4,900 compounds, 4% hits; shares compounds with KCNK9 inh; inhibition, % at 10 µM;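 active means thallium signal drop more than 5 SD beyond the mean of the no-compound control wells, seen in both duplicate plates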;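 further: signal is fluorescence rise after thallium addition divided by baseline fluorescence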
HEK293 Tl ctr – non-induced cell nonspecific activity of KCNK9 modulators; shares compounds with KCNK9 inh; non-induced KCNK9-HEK293, FluxOR thallium flux; inhibition, % at 10 µM; 4,900 compounds, 40% hits; AID 492997;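 active means thallium signal drop beyond 5 SD of the untreated control mean, on both duplicate plates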
Of the large screens only hits and unclear results are named; the others gave an inactive call (follow-up assays come after a bar, where shown). Shown are actives, neighbours in structure and some others; about 4% of the full set was active somewhere.

CN(C(=O)c1ccc(N2CCCCC2)c([N+](=O)[O-])c1)C1CCS(=O)(=O)C1 (stereo unspecified)	none (no result: KCNQ1 act, hERG protect, PHOSPHO1 inh, KCNQ1 inh, KCNK9 inh)
O=C(CSCC(=O)N1CCCCC1)Nc1nc(-c2ccc(Cl)s2)cs1	none | KCNK9 inh conf inactive | Kir2-1 spec inactive | HEK293 Tl ctr inactive
CCN(CC)c1ccc(/C=N/N2CCN(Cc3ccccc3)CC2)cc1	none | KCNK9 inh conf inactive | Kir2-1 spec inactive | HEK293 Tl ctr inactive
O=[N+]([O-])c1cc(Cl)ccc1N1CCN(c2ccccc2O)CC1	KCNK9 inh -8.5 | KCNK9 inh conf inactive | Kir2-1 spec inactive | HEK293 Tl ctr 25%
CCOC(=O)C(Oc1ccc2c(-c3ccc(OC)cc3)cc(=O)oc2c1C)c1ccccc1 (stereo unspecified)	KCNK9 inh -11 | KCNK9 inh conf 49.5% | Kir2-1 spec inactive | HEK293 Tl ctr 31.5%
CC(C)c1ccc(C2C3=C(COC3=O)Nc3cc4c(cc32)OCO4)cc1 (stereo unspecified)	KCNK9 inh -9.4 | KCNK9 inh conf inactive | Kir2-1 spec inactive | HEK293 Tl ctr inactive
CCn1c(SCC(=O)Nc2ccc(C)cc2)nc2nc3c(cc2c1=O)COC(C)(C)C3	none
COc1ccc(/C=N\NC(=O)c2ccc(-c3ccccc3)cc2)cc1COC(C)=O	none
CC(C)n1cc(C(=O)N2CCCC(Nc3ccc(F)c(F)c3)C2)cn1 (stereo unspecified)	none
O=C(c1cc(F)ccc1F)C1CCCN(Cc2cccn2-c2ccccn2)C1 (stereo unspecified)	none
Cc1cc(C)nc(NC(=O)c2cc(-c3ccc4c(c3)OCO4)nc3ccccc23)c1	none (no result: PHOSPHO1 inh) | KCNK9 inh conf inactive | Kir2-1 spec inactive | HEK293 Tl ctr inactive
COc1ccc(NC(=O)C2CCCNC2)cc1OCC(C)C (stereo unspecified)	none
CC(C)OC1(c2ccccc2)OC(=O)c2ccccc21 (stereo unspecified)	none
O=C(O)c1ccc(-n2c(-c3cc(-c4ccco4)[nH]n3)n[nH]c2=S)cc1	none
Cc1nn(-c2ccccc2)c(OC(=O)c2cccs2)c1S(=O)(=O)c1ccccc1	none
Cc1cccc(NS(=O)(=O)c2cccc(C(=O)NCC(C)(C)N3CCOCC3)c2)c1	none
CC(NC(=O)CCCCCCN1C(=O)c2ccccc2C1=O)c1ccc2c(c1)CCCC2 (stereo unspecified)	none | KCNK9 inh conf inactive | Kir2-1 spec inactive | HEK293 Tl ctr inactive
O=C(c1ccc2c(c1)OCO2)C1CCCN(Cc2ccc3cccc(F)c3n2)C1 (stereo unspecified)	none | KCNK9 inh conf inactive | Kir2-1 spec inactive | HEK293 Tl ctr inactive
CCOC(=O)C1CCCN(Cc2cc(Br)c(OC)cc2OC)C1 (stereo unspecified)	none | KCNK9 inh conf inactive | Kir2-1 spec inactive | HEK293 Tl ctr inactive
O=C(Nc1ccccc1Cl)c1cc2ccccc2o/c1=N\O	none
Cc1nn(-c2ccccc2)c(N2CCCC2)c1/C=N/NC(=S)Nc1ccccc1C(F)(F)F	KCNK9 inh -9.1 | KCNK9 inh conf 44% | Kir2-1 spec inactive | HEK293 Tl ctr inactive
Cc1ccc(C(=O)NCc2ccc(N3CCN(C(=O)OC(C)(C)C)CC3)cc2)cc1	none | KCNK9 inh conf inactive | Kir2-1 spec inactive | HEK293 Tl ctr inactive
O=C(c1ccccc1)N1CCOC12CCN(c1ncc(C(F)(F)F)cc1Cl)CC2	none
Cc1cccc2sc(NC(=O)C3CC3)nc12	none
CSc1nc(C(=O)N2CCCC(C(=O)c3ccc(Cl)cc3)C2)cs1 (stereo unspecified)	none | KCNK9 inh conf inactive | Kir2-1 spec inactive | HEK293 Tl ctr inactive
CCC(Sc1ccccn1)C(=O)Nc1cccc([N+](=O)[O-])c1 (stereo unspecified)	KCNK9 inh -8.6 | KCNK9 inh conf 30% | Kir2-1 spec inactive | HEK293 Tl ctr 26%
Cc1cc(NC(=O)c2cc(-c3ccccc3C)nc3ccccc23)no1	none
CCC1=NN(C(=O)COc2ccccc2)C(O)(c2ccc(Br)cc2)C1 (stereo unspecified)	KCNK9 inh -17 | KCNK9 inh conf 52% | Kir2-1 spec inactive | HEK293 Tl ctr 35%
CC1CC(C)CN(C(=O)c2ccc(C(=O)c3ccccc3)cc2)C1 (stereo unspecified)	none (no result: PHOSPHO1 inh) | KCNK9 inh conf inactive | Kir2-1 spec inactive | HEK293 Tl ctr inactive
COc1ccc(N2CCN(Cc3cc4c(cc3O)CCC4)CC2)cc1	none
CCN(CC)S(=O)(=O)c1cc(NC(=O)C(C)N(C)CC(=O)Nc2c(C)cccc2C)ccc1C (stereo unspecified)	KCNK9 inh -10 | KCNK9 inh conf 52% | Kir2-1 spec inactive | HEK293 Tl ctr 36%
COc1cccc(CN2C(=O)C(C)N(C(=O)c3c(F)cccc3F)c3ccccc32)c1 (stereo unspecified)	none
CCN(CC)c1ccc(/C=N/Nc2cccc(C)c2)c(O)c1	none | KCNK9 inh conf inactive | Kir2-1 spec inactive | HEK293 Tl ctr inactive
COc1ncnc2c1N[C@@](C)(O)c1c(F)c(F)c(F)c(F)c1S2	none
CCOc1ccc(/C=C2\SC(=S)N(NS(=O)(=O)c3ccc(C)cc3)C2=O)cc1OC	none | KCNK9 inh conf inactive | Kir2-1 spec inactive | HEK293 Tl ctr inactive
CSc1ccc(CN(C)CC(=O)NC(=O)NC(C)(C)C)cc1	none | KCNK9 inh conf inactive | Kir2-1 spec inactive | HEK293 Tl ctr inactive
CCC(=O)c1ccc(OCC(=O)Nc2cc(S(=O)(=O)N3CCCCC3)ccc2OC)cc1	none
CCN(CC)c1ccc(/C=N/N2CCN(Cc3ccccc3)CC2)c(O)c1	none | KCNK9 inh conf inactive | Kir2-1 spec inactive | HEK293 Tl ctr inactive
Fc1ccc(Sc2nc(-c3ccccc3)nnc2C(F)(F)F)cc1	none | KCNK9 inh conf inactive | Kir2-1 spec inactive | HEK293 Tl ctr inactive
CCOC(=O)C(CSCc1ccccc1)NC(=O)OC(C)(C)C (stereo unspecified)	none | KCNK9 inh conf inactive | Kir2-1 spec inactive | HEK293 Tl ctr inactive
CCC(CC)C(=O)c1c[nH]c(C(=O)NCCCn2ccnc2)c1	none
CC(C)C1COC(c2cccn2Cc2ccccc2Cl)=N1 (stereo unspecified)	none | KCNK9 inh conf inactive | Kir2-1 spec inactive | HEK293 Tl ctr 30%
CCc1nnc(NS(=O)(=O)c2ccc(NCc3cc(Cl)cc(Cl)c3O)cc2)s1	none | KCNK9 inh conf inactive | Kir2-1 spec inactive | HEK293 Tl ctr inactive
COc1cccc2cc(C(=O)Nc3ccc(S(=O)(=O)NCC4CCCO4)cc3)c(=O)oc12 (stereo unspecified)	none
CC(=O)N(CCC(c1ccco1)C(C)C)Cc1ccc(Cl)cc1 (stereo unspecified)	KCNK9 inh -9.3 | KCNK9 inh conf 40% | Kir2-1 spec 33% | HEK293 Tl ctr 46%
Clc1ccc(C2[C@H]3CN(Cc4cccnc4)[C@H](c4ccccc4)C34CC2(c2ccccc2)C4)cn1 (stereo partly specified)	KCNK9 inh -9.8 | KCNK9 inh conf 30% | Kir2-1 spec inactive | HEK293 Tl ctr 35%
Cc1ccc(C)c(OCC(=O)Nc2ccc(C(=O)O)cc2NC(=O)COc2cc(C)ccc2C)c1	none | KCNK9 inh conf inactive | Kir2-1 spec inactive | HEK293 Tl ctr inactive
Cc1cccc(-c2nnc(SCC#N)n2-c2cccc(Cl)c2)c1	none
CON(C)C(=O)CCN(Cc1ccccc1)C(=O)OC(C)(C)C	none (no result: KCNQ1 act, hERG protect, PHOSPHO1 inh, KCNQ1 inh, KCNK9 inh)
